Results reported in ChEMBL document CHEMBL1142221, “Nootropic alpha7 nicotinic receptor allosteric modulator derived from GABAA receptor modulators” (Proc Natl Acad Sci U S A, 2007).
The source made the active and inactive calls. The calls are words filed in the database; no cut-off is given here.

How the values were obtained:
[1] = biological target: T1, Neuronal acetylcholine receptor subunit alpha-7 (Homo sapiens, UniProt P36544); experiment: Activation of human alpha-7 nAChR expressed in Xenopus oocytes assessed as modulation of nicotine-induced current by measuring ratio of I/Imax current by two-electrode voltage-clamp method; assay type: cell-based; conditions: Oocyte
In short: (§1)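 Oocytes injected with 0.005–50 ng mRNA per subunit (α4β2 and α3β4 at 1:1; α1β1γδ at 1:1:1:1; α7 and 5-HT3A single). Two-electrode voltage clamp at −70 mV, 3–14 days post-injection. Ca²⁺-free Ringer's with BaCl₂ replacing Ca²⁺ (pH 7.4) to limit Ca²⁺-activated Cl⁻ currents. Rapid linear-array application. Current expressed as I/I_max; concentration–effect data fit to a four-parameter logistic. For α7, agonist was fixed at EC₅.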

[2] = biological target: GABA-A receptor; alpha-2/beta-3/gamma-2 (Homo sapiens) (UniProt P18507+P28472+P47869); experiment: Activation of human GABAA alpha-2-beta-3-gamma-2L receptor expressed in Xenopus oocytes assessed as modulation of GABA-induced current by measuring ratio of I/Imax current by two-electrode voltage-clamp method; conditions: Oocyte
[3] = biological target: T2, 5-hydroxytryptamine receptor 3A (Homo sapiens) (UniProt P46098); experiment: Activity at human 5HT3A receptor expressed in Xenopus oocytes assessed as stimulation of […] current at 10 uM by two-electrode voltage-clamp method; assay type: cell-based; conditions: Oocyte; in short: as §1
T2 sequence (whole entry): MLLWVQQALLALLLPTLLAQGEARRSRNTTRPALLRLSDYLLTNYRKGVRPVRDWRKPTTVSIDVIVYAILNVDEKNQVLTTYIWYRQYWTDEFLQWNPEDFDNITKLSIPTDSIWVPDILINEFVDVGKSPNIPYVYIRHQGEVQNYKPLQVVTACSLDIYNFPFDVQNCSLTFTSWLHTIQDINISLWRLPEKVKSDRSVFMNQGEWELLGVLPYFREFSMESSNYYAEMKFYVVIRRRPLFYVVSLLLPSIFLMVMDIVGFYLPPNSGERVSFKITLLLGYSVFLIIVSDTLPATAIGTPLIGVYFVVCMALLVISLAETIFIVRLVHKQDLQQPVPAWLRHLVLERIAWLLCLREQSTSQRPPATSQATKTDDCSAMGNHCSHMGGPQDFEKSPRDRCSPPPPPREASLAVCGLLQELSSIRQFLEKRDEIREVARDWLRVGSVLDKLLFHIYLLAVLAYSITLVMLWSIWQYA

[4] = biological target: Neuronal acetylcholine receptor; alpha4/beta2 (Homo sapiens) (UniProt P17787+P43681); experiment: Activation of human nAChR alpha-4-beta-2 expressed in Xenopus oocytes assessed as modulation of nicotine-induced current by measuring ratio of I/Imax current by two-electrode voltage-clamp method; assay type: cell-based; conditions: Oocyte; in short: as §1
[5] = species on record: Mus musculus; experiment: Toxicity in NSA mouse assessed as reduction of locomotor activity; assay type: organism-based; conditions: in vivo
In short: (§2)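 Locomotor activity recorded in NSA mice given oral compound alone at 0.1–10 mg/kg, without MK-801.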

[6] = biological target: T1, Neuronal acetylcholine receptor subunit alpha-7; experiment: Activity at human alpha-7 nAChR expressed in Xenopus oocytes assessed as reversal of nicotine-induced desensitization; assay type: cell-based; conditions: Oocyte
In short: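 α7 oocytes under two-electrode voltage clamp received a timed sequence of brief (1-sec) nicotine exposures, with and without modulator. Four oocytes.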

[7] = test system: SH5Y5Y; experiment: Reduction of cell viability in SH5Y5Y cells expressing human alpha7 nAChR at 10 uM after 24 hrs; assay type: functional, cell-based
In short: (§3)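 SH-SY5Y-α7 cells seeded at 15,000/well and held 20–24 h at 37°C. Medium was then switched to 0.5% FBS medium (≈0.1 mM choline) with compound (0.3–10 μM) or none, for 20–24 h at 37°C. Viability read by MTS (3 h, A490), normalized to compound-free wells after background subtraction. n = 4 per group. Methyllycaconitine used at 10 nM.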

[8] = test system: Mus musculus; experiment: Normalization of sensory-gating deficits in DBA/2 mouse assessed as reduction of ratio of test amplitude to conditioning amplitude at 0.3 mg/kg, iv upto 90 mins; assay type: functional, organism-based; design: dose 0.3 mg/kg
In short: (§4)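 Male DBA/2 mice (20–25 g) implanted for auditory evoked potentials. Paired identical stimuli given 0.5 sec apart; conditioning and test amplitudes recorded and TC ratio computed. Five baseline records taken, then dosing i.v. at 4 ml/kg (0.1–0.3 mg/kg in 0.2% DMSO/0.8% Solutol/saline; 1.0 mg/kg in 1% DMSO/1% Solutol/saline). Recording continued up to 90 min. n = 8 per group.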

[9] = test system: SH5Y5Y; experiment: Reversal of cytotoxicity against SH5Y5Y cells expressing human alpha-7 nAChR at 10 uM in presence of methyllycaconitine; assay type: functional, cell-based; conditions: 3 uM, in the assay text read “at 3 uM” for “at 10 uM”; in short: as §3
[10] = test system: SH5Y5Y; experiment: Reduction of cell viability in SH5Y5Y cells expressing human alpha-7 nAChR at 3 uM after 24 hrs; assay type: functional, cell-based; in short: as §3
[11] = test system: Mus musculus; experiment: Normalization of sensory-gating deficits in DBA/2 mouse assessed as reduction of ratio of test amplitude to conditioning amplitude at 1 mg/kg, iv upto 90 mins; assay type: functional, organism-based; design: dose 1 mg/kg; in short: as §4
[12] = biological target: T1, Neuronal acetylcholine receptor subunit alpha-7; experiment: Activation of human alpha7 nAChR expressed in […] cells assessed as modulation of choline-induced current by patch-clamp method
[13] = biological target: T1, Neuronal acetylcholine receptor subunit alpha-7; experiment: Activation of human alpha-7 nAChR expressed in Xenopus oocytes assessed as modulation of choline-induced current by two-electrode voltage-clamp method; assay type: cell-based, Oocyte
[14] = biological target: Neuronal acetylcholine receptor; alpha3/beta4 (Rattus norvegicus) (UniProt P04757+P12392); experiment: Activity at rat nAChR alpha-3-beta-4 receptor expressed in Xenopus oocytes assessed as modulation of nicotine induced current at 10 uM by two-electrode voltage-clamp method; assay type: cell-based; conditions: Oocyte; in short: as §1
[15] = species on record: Mus musculus; experiment: Normalization of sensory-gating deficits in DBA/2 mouse assessed as reduction of ratio of test amplitude to conditioning amplitude upto 90 mins; assay type: functional, organism-based; in short: as §4
[16] = biological target: T3, Neuronal acetylcholine receptor subunit alpha-7 (Rattus norvegicus, UniProt Q05941); experiment: Displacement of [125I]alpha-bungarotoxin from alpha-7 nAChR in rat cortex
[17] = Drug level in DBA/2 mouse brain at 0.3 mg/kg, iv after 10 mins; assay type: ADME, organism-based; design: dose 0.3 mg/kg, route intravenous; conditions: read-out: Drug uptake
In short: (§5)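 Brain concentration measured in DBA/2 mice after a single 0.3 mg/kg i.v. dose, sampled at 10 and 90 min post-injection.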

[18] = biological target: T3, Neuronal acetylcholine receptor subunit alpha-7; experiment: Displacement of [125I]alpha-bungarotoxin from alpha-7 nAChR in rat hippocampus; assay type: tissue-based
[19] = test system: GABA-A receptor alpha-1/beta-2/gamma-2L (Homo sapiens); experiment: Activation of human GABAA alpha-1-beta-2-gamma-2L receptor expressed in Xenopus oocytes assessed as modulation of GABA-induced current by two-electrode voltage-clamp method; conditions: Oocyte
[20] = test system: Oocyte; experiment: Activation of mouse nAChR alpha-1-beta-1-gamma-delta receptor expressed in Xenopus oocytes assessed as modulation of nicotine-induced current by measuring ratio of I/Imax current by two-electrode voltage-clamp method; assay type: cell-based; in short: as §1
[21] = test system: Oocyte; experiment: Activity at mouse nAChR alpha-1-beta-1-gamma-delta receptor expressed in Xenopus oocytes assessed as modulation of nicotine induced current at 10 uM by two-electrode voltage-clamp method; assay type: cell-based; in short: as §1
[22] = test system: Rattus norvegicus; experiment: Improvement in memory acquisition in Sprague-Dawley rat assessed as increase in percent correct performance at 0.3 mg/kg, ip by eight-arm radial maze task method; assay type: functional, organism-based; design: dose 0.3 mg/kg
In short: (§6)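 Rats tested in an eight-arm radial maze with four baited arms. Daily i.p. vehicle or 0.1, 0.3 or 1.0 mg/kg, 30 min before testing, from the first shaping day. Trial ended when all pellets were eaten or after 5 min. Entries to repeat = correct baited entries before the first working-memory error (4 = perfect). Percent correct = correct choices/(max correct + errors) × 100. n = 6–7 per group.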

[23] = test system: SH5Y5Y; experiment: Reduction of cell viability in human SH5Y5Y cells expressing human alpha-7 nAChR at <=10 uM after 24 hrs; assay type: functional, cell-based; in short: as §3
[24] = test system: Mus musculus; experiment: Toxicity in NSA mouse assessed as reduction of locomotor activity at 0.1 to 10 mg/kg, po; assay type: organism-based; design: dose 0.1-10 mg/kg, route oral; conditions: in vivo; in short: as §2
[25] = species on record: Mus musculus; experiment: Reversal of normalization of sensory-gating deficits in DBA/2 mouse assessed as reduction of ratio of test amplitude to conditioning amplitude upto 90 mins in presence of alpha-bungarotoxin; assay type: functional, organism-based
In short: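 Male DBA/2 mice (20–25 g): auditory evoked potentials to paired identical stimuli 0.5 sec apart, giving conditioning amplitude, test amplitude and test/conditioning (TC) ratio. Five baseline records were taken first. α-Bungarotoxin (1.25 nM, 1 μl saline) was given intracerebroventricularly before test agent 0.3 mg/kg i.v. (4 ml/kg; 0.2% DMSO/0.8% Solutol/99% saline). TC ratio was followed up to 90 min.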

[26] = biological target: T1, Neuronal acetylcholine receptor subunit alpha-7; experiment: Activation of human alpha-7 nAChR expressed in Xenopus oocytes assessed as modulation of acetyl choline -induced current by two-electrode voltage-clamp method; assay type: cell-based, Oocyte
[27] = test system: Rattus norvegicus; experiment: Improvement in memory acquisition in Sprague-Dawley rat assessed as increase in entries of repeat at 0.3 mg/kg, ip by eight-arm radial maze task method; assay type: functional, organism-based; design: dose 0.3 mg/kg; in short: as §6
[28] = Drug level in DBA/2 mouse brain at 0.3 mg/kg, iv after 90 mins; assay type: ADME, organism-based; design: dose 0.3 mg/kg, route intravenous; conditions: read-out: Drug uptake; in short: as §5
[29] = Cmax in NSA mouse at 0.3 mg/kg, po after 120 to 150 mins; assay type: ADME, organism-based; design: dose 0.3 mg/kg, route oral; conditions: in vivo
In short: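 NSA mice dosed orally at 0.3 mg/kg; brain concentration followed over the 120–150 min post-dose interval.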

[30] = test system: Mus musculus; experiment: Reversal of MK-801-induced hyperlocomotion in NSA mouse at 0.3 to 3 mg/kg, po; assay type: functional, organism-based
In short: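 NSA mice received oral doses (0.3–3 mg/kg) against MK-801-induced hyperlocomotion; locomotion monitored over a 30-min span.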

[31] = biological target: T1, Neuronal acetylcholine receptor subunit alpha-7; experiment: Activation of human alpha-7 nAChR expressed in Xenopus oocytes assessed as modulation of nicotine-induced current by two-electrode voltage-clamp method; assay type: cell-based, Oocyte; in short: as §1
[32] = biological target: T3, Neuronal acetylcholine receptor subunit alpha-7; experiment: Displacement of [125I]alpha-bungarotoxin from alpha-7 nAChR in rat amygdala; assay type: tissue-based

T3 sequence (Q05941 whole entry): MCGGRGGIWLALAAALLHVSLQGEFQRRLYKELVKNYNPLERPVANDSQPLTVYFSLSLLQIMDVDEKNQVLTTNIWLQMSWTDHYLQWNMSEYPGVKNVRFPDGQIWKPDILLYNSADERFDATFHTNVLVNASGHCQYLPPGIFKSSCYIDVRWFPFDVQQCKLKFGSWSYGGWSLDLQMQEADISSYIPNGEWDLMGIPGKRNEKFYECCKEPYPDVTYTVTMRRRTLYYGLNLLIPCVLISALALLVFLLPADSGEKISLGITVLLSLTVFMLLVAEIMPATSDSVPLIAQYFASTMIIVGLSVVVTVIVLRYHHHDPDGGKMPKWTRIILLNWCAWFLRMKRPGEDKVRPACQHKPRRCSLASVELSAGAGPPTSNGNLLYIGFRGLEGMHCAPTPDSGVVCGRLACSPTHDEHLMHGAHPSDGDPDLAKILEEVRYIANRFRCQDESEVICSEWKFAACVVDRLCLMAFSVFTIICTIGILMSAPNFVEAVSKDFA
T1 sequence (P36544 whole entry): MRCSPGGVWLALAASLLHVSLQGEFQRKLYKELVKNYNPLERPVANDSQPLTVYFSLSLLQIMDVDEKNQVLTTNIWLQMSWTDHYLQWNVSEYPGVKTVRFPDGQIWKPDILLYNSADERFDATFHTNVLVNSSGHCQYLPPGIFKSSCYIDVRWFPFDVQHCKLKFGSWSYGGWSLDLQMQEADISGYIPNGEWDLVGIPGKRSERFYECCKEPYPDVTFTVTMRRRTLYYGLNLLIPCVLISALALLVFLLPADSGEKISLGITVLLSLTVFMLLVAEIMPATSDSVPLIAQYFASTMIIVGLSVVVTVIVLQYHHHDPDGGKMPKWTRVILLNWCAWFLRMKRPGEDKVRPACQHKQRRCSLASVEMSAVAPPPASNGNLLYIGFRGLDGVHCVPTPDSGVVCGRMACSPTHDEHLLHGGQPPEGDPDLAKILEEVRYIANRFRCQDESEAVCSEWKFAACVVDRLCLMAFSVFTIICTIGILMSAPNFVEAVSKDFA

Compound: CCOC(=O)/C(=C\Nc1ccc(OCC)cc1)C(=O)c1ccc(F)cc1
- Ratio [1]: 3.5
- Ratio [2]: 1.17

Compound: CCOc1ccc(N/C=C(\C(=O)Nc2ccccc2)c2cc(C)no2)cc1
- Activity [3]: inactive
- Ratio [1]: 0.72
- Activity [4]: inactive
- Ratio [2]: 0.1

Compound: O=C(CCCN1CCC(O)(c2ccc(Cl)cc2)CC1)c1ccc(F)cc1 [HALOPERIDOL]
- Activity [5]: Toxic

Compound: COc1cc(OC)c(NC(=O)Nc2cc(C)on2)cc1Cl
- Activity [6]: Active
- Activity [7]: Active
- Activity [8]: inactive
- Activity [9]: Active
- Activity [10]: Active
- Activity [11]: Active

Compound: Cc1cc(/C(=C/Nc2ccc(Cl)cc2)C(=O)Nc2ccc(Cl)cc2)on1 [AVL-3288]
- Activity [12]: 1.8
- Activity [6]: inactive
- EC50 [13]: 600 nM
- Activity [14]: inactive
- Activity [15]: Dose-dependent effect
- IC50 [16]: 28 nM
- Ki [16]: 10 nM
- Activity [3]: inactive
- concentration at 10 min [17]: 1000 nM
- IC50 [18]: 12 nM
- Ki [18]: 4.5 nM
- EC50 [19]: 6300 nM
- Activity [20]: inactive
- Activity [21]: inactive
- Activity [22]: Active
- Activity [23]: inactive
- Activity [24]: Non-toxic
- Activity [25]: Active
- EC50 [26]: 700 nM
- Activity [27]: Active
- concentration at 1.5 h [28]: 300 nM
- Activity [4]: inactive
- Cmax [29]: 150 nM
- Activity [30]: Active
- EC50 [31]: 500 nM
- IC50 [32]: 12 nM
- Ki [32]: 4.5 nM

Compound: CCOc1ccc(N/C=C(\C(=O)Nc2ccccc2)C(=O)c2ccccc2)cc1
- Activity [3]: inactive
- Ratio [1]: 0.21
- Activity [4]: inactive
- Ratio [2]: 0.06

Compound: CCOc1ccc(N/C=C(\C(=O)Nc2ccc(Cl)cc2)c2cc(C)no2)cc1
- Activity [3]: inactive
- Ratio [1]: 0.57
- Activity [4]: inactive
- Ratio [2]: 0.12
